{"source": "ChEMBL document CHEMBL1139860", "about": "“Cytotoxic germacranolides and acyclic diterpenoides from the seeds of Carpesium triste” (J Nat Prod, 2007)", "format_in_all_cases": "cell-based", "key": {"[1]": {"test": "Cytotoxicity against human SMMC7721 cells after 48 hrs", "settings": "SMMC-7721, 48 h", "how_it_was_run": "(§1)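 SRB assay. Exponentially growing cells were seeded at 5 × 10^3 per well and incubated 24 h, then exposed 48 h to 5-6 concentrations per run, with vincristine sulfate as positive control. Extracted dye absorbance was read at 515 nm. Percent survival was calculated against untreated cells set at 100%. Done in triplicate.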"}, "[2]": {"system": "HL-60", "test": "Cytotoxicity against human HL60 cells after 48 hrs", "settings": "HL-60, 48 h", "how_it_was_run": "as §1"}, "[3]": {"test": "Cytotoxicity against human L02 cells after 48 hrs", "settings": "L02, 48 h", "how_it_was_run": "as §1"}}, "data": [{"smiles": "C=C1C(=O)O[C@H]2[C@H]1[C@@H](OC(=O)/C(C)=C\\C)C(=O)[C@H](C)CCC[C@](C)(O)[C@@H]2OC(=O)C(C)C", "values": [{"measurement": "IC50", "setting": "[1]", "result": 46.3, "unit": "µg/mL"}, {"measurement": "IC50", "setting": "[2]", "result": 3.4, "unit": "µg/mL"}, {"measurement": "IC50", "setting": "[3]", "result": 72.4, "unit": "µg/mL"}]}, {"smiles": "C=C1C(=O)O[C@H]2[C@H]1[C@@H](OC(=O)C(C)C)[C@H](O)[C@H](C)CCC(=O)[C@](C)(O)[C@@H]2OC(=O)C(C)C", "values": [{"measurement": "IC50", "setting": "[1]", "result": 33.5, "unit": "µg/mL"}, {"measurement": "IC50", "setting": "[2]", "result": 3.2, "unit": "µg/mL"}, {"measurement": "IC50", "setting": "[3]", "result": 42.3, "unit": "µg/mL"}]}, {"smiles": "CC(=O)OC/C(=C\\CC/C(C)=C/CO)CCC[C@H](C)[C@H](O)CC=C(C)C", "values": [{"measurement": "IC50", "setting": "[1]", "result": "> 100", "unit": "µg/mL"}, {"measurement": "IC50", "setting": "[2]", "result": "> 100", "unit": "µg/mL"}, {"measurement": "IC50", "setting": "[3]", "result": "> 100", "unit": "µg/mL"}]}, {"smiles": "C=C1C(=O)O[C@H]2[C@H]1[C@@H](O)[C@H](OC(=O)CC(C)C)[C@H](C)CCC(=O)[C@](C)(O)[C@@H]2OC(=O)C(C)CC", "note": "(stereo not given in full)", "values": [{"measurement": "IC50", "setting": "[1]", "result": 29.7, "unit": "µg/mL"}, {"measurement": "IC50", "setting": "[2]", "result": 10.3, "unit": "µg/mL"}, {"measurement": "IC50", "setting": "[3]", "result": 57.5, "unit": "µg/mL"}]}, {"smiles": "CC(C)=CC[C@@H](O)[C@@H](C)CCC/C(C)=C/CC/C(C)=C/CO", "values": [{"measurement": "IC50", "setting": "[1]", "result": "> 100", "unit": "µg/mL"}, {"measurement": "IC50", "setting": "[2]", "result": 42.4, "unit": "µg/mL"}, {"measurement": "IC50", "setting": "[3]", "result": "> 100", "unit": "µg/mL"}]}, {"smiles": "CC(=O)OC/C=C(\\C)CC/C=C(/CCC[C@H](C)[C@H](O)CC=C(C)C)COC(C)=O", "values": [{"measurement": "IC50", "setting": "[1]", "result": 12.5, "unit": "µg/mL"}, {"measurement": "IC50", "setting": "[2]", "result": 20.2, "unit": "µg/mL"}, {"measurement": "IC50", "setting": "[3]", "result": 31.3, "unit": "µg/mL"}]}, {"smiles": "C=C1C(=O)O[C@H]2[C@H]1[C@@H](O)[C@H](OC(=O)CC(C)C)[C@H](C)CCC(=O)[C@](C)(O)[C@@H]2OC(=O)C(C)C", "values": [{"measurement": "IC50", "setting": "[1]", "result": 44.8, "unit": "µg/mL"}, {"measurement": "IC50", "setting": "[2]", "result": 1.7, "unit": "µg/mL"}, {"measurement": "IC50", "setting": "[3]", "result": 23.1, "unit": "µg/mL"}]}, {"smiles": "C=C1C(=O)O[C@H]2[C@H]1[C@@H](OC(=O)C(C)C)C(=O)[C@H](C)CCC[C@](C)(O)[C@@H]2OC(=O)C(C)C", "note": "[INCASPITOLIDE A]", "values": [{"measurement": "IC50", "setting": "[1]", "result": 97.1, "unit": "µg/mL"}, {"measurement": "IC50", "setting": "[2]", "result": 11.8, "unit": "µg/mL"}, {"measurement": "IC50", "setting": "[3]", "result": 86.4, "unit": "µg/mL"}]}, {"smiles": "C=C1C(=O)O[C@H]2[C@H]1[C@@H](O)[C@H](OC(=O)C(C)C)[C@H](C)CCC(=O)[C@](C)(O)[C@@H]2OC(=O)C(C)C", "note": "[INCASPITOLIDE D]", "values": [{"measurement": "IC50", "setting": "[1]", "result": 62.5, "unit": "µg/mL"}, {"measurement": "IC50", "setting": "[2]", "result": 14.3, "unit": "µg/mL"}, {"measurement": "IC50", "setting": "[3]", "result": 95.7, "unit": "µg/mL"}]}, {"smiles": "CC[C@]1(O)C[C@H]2CN(CCc3c([nH]c4ccccc34)[C@@](C(=O)OC)(c3cc4c(cc3OC)N(C=O)[C@H]3[C@@](O)(C(=O)OC)[C@H](OC(C)=O)[C@]5(CC)C=CCN6CC[C@]43[C@@H]65)C2)C1.O=S(=O)(O)O", "note": "[VINCRISTINE SULFATE]", "values": [{"measurement": "IC50", "setting": "[1]", "result": 26.7, "unit": "µg/mL"}, {"measurement": "IC50", "setting": "[2]", "result": 11.2, "unit": "µg/mL"}, {"measurement": "IC50", "setting": "[3]", "result": 28.4, "unit": "µg/mL"}]}]}
